Active and inactive are the calls of the source. The rule behind the calls is not given here.
How the values were obtained:
[1] = tested on: MCF7/6; assay: Antiinvasive activity against human MCF7/6 cells assessed as occupying less than half of original amount of heart tissue at 0.1 umol/L after 8 days by hematoxylin and eosin staining assay; format: functional, cell-based
In short: (§1)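 Precultured heart fragments from 9-day-old chick embryos (0.4 mm diameter) were paired with MCF-7/6 aggregates (0.2 mm). Pairs sat overnight at 37 °C on semi-solid agar, then spun 8 days in suspension (37 °C, 120 rpm, 10% CO₂) with compound added in DMSO. Runs were usually in duplicate; 10 µmol/L often single. 7 µm sections were scored histologically for invasion grade 0–IV, with alternate sections stained with 5D10 antibody.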

[2] = tested on: MCF7/6; assay: Antiinvasive activity against human MCF7/6 cells assessed as decrease in occupying outer fibroblast-like and myoblast cell layers at 1 umol/L after 8 days by hematoxylin and eosin staining assay; format: functional, cell-based; in short: as §1
[3] = Antiinvasive activity against human MCF7/6 cells assessed as minimum log concentration required to show activity after 8 days by hematoxylin and eosin staining-based chick heart invasion assay; format: functional; parameters: unit: log(µmol/L)
In short: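 Confronting cultures were set up as chick heart fragments (9-day embryos) plus MCF-7/6 aggregates, 8 days at 37 °C. Compound was dosed in DMSO at 10, 1, 0.1 and 0.01 µmol/L, in duplicate, and grades were scored histologically. c_min is the lowest concentration where both repeats gave grade I or II; inconclusive cases were repeated. A single active repeat counted if all repeats at 10-fold higher were active. The value is reported as log c_min.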

[4] = tested on: MCF7/6; assay: Antiinvasive activity against human MCF7/6 cells assessed as occupying less than half of original amount of heart tissue at 1 umol/L after 8 days by hematoxylin and eosin staining assay; format: functional, cell-based; in short: as §1
[5] = tested on: MCF7/6; assay: Antiinvasive activity against human MCF7/6 cells assessed as precultured chick heart tissue fragment attachment without occupying heart tissue and outermost fibroblastic cell layer at 10 umol/L after 8 days by hematoxylin and eosin staining assay; format: functional, cell-based; in short: as §1
[6] = tested on: MCF7/6; assay: Antiinvasive activity against human MCF7/6 cells assessed as decrease in occupying outer fibroblast-like and myoblast cell layers at 0.1 umol/L after 8 days by hematoxylin and eosin staining assay; format: functional, cell-based; in short: as §1
[7] = tested on: MCF7/6; assay: Antiinvasive activity against human MCF7/6 cells assessed as precultured chick heart tissue fragment attachment without occupying heart tissue and outermost fibroblastic cell layers at 1 umol/L after 8 days by hematoxylin and eosin staining assay; format: functional, cell-based; in short: as §1
[8] = tested on: MCF7/6; assay: Antiinvasive activity against human MCF7/6 cells assessed as occupying less than half of original amount of chick precultured heart tissue fragment at 10 umol/L after 8 days by hematoxylin and eosin staining assay; format: functional, cell-based; in short: as §1
[9] = tested on: MCF7/6; assay: Antiinvasive activity against human MCF7/6 cells assessed as decrease in occupying outer fibroblast-like and myoblast cell layers at 0.01 umol/L after 8 days by hematoxylin and eosin staining assay; format: functional, cell-based; in short: as §1
[10] = tested on: MCF7/6; assay: Antiinvasive activity against human MCF7/6 cells assessed as decrease in occupying outer fibroblast-like and myoblast cell layers at 10 umol/L after 8 days by hematoxylin and eosin staining assay; format: functional, cell-based; in short: as §1
[11] = tested on: MCF7/6; assay: Antiinvasive activity against human MCF7/6 cells assessed as chick precultured heart tissue fragment attachment without occupying heart tissue and outermost fibroblastic cell layer at 0.1 umol/L after 8 days by hematoxylin and eosin staining assay; format: functional, cell-based; in short: as §1
[12] = tested on: MCF7/6; assay: Antiinvasive activity against human MCF7/6 cells assessed as occupying more than half of original amount of chick precultured heart tissue fragment at 10 umol/L after 8 days by hematoxylin and eosin staining assay; format: functional, cell-based; in short: as §1

| SMILES | Activity [1] | Activity [2] | logMEC [3] | Activity [6] | Activity [9] | Activity [10] | also measured |
| --- | --- | --- | --- | --- | --- | --- | --- |
| Fc1ccc(/C=C/c2ccccc2)cc1 | inactive | Active | – | – | – | – | – |
| COc1cc(/C=C\c2ccc(F)cc2)cc(OC)c1OC | inactive | – | 1 | – | – | – | Activity [4]: inactive; Activity [5]: Active |
| C(=C\c1ccccc1)/c1ccccc1 | – | Active | -1 | Active | – | – | Activity [7]: Active; Activity [8]: inactive |
| Fc1ccc(/C=C/c2ccc(F)cc2)cc1 | – | – | -2 | Active | Active | Active | – |
| Fc1ccc(/C=C\c2ccccc2)cc1 | – | – | -2 | – | Active | – | – |
| COc1cc(/C=C/c2ccc(F)cc2)cc(OC)c1OC | inactive | – | 0 | – | – | Active | – |
| COc1ccc(/C=C/c2ccc(F)cc2)cc1 | – | – | -2 | Active | Active | Active | – |
| COc1cc(/C=C/c2ccccc2)cc(OC)c1OC | – | – | -1 | – | – | Active | – |
| COc1ccc(/C=C/c2ccccc2)cc1 | – | – | -1 | Active | – | – | Activity [11]: Active; Activity [12]: inactive |
| COc1cc(/C=C\c2ccccc2)cc(OC)c1OC | – | Active | -2 | Active | Active | Active | Activity [7]: Active |

From ChEMBL document CHEMBL3108707, “Design, synthesis and structure-activity relationships of some novel, highly potent anti-invasive (E)- and (Z)-stilbenes” (2013)
